Source: ChEMBL document CHEMBL3526050, “Elucidation of the metabolic pathways and the resulting multiple metabolites of almorexant, a dual orexin receptor antagonist, in humans” (Drug Metab Dispos, 2013)
One block for each molecule: values may come before it.

Key:
[1] = Drug level in feces of healthy human treated with [14C]almorexant at 200 mg, po dosed as single dose; format: ADME, organism-based; details: in vivo
How it was run: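 Feces pooled by weight across 6 subjects (0–48 to 192–332 h) and extracted three times with acetonitrile, then dried and reconstituted. Analyzed by radio-LC-MS/MS with a methanol/acetonitrile gradient and scintillation-counted fractions. Procedural recovery was 73.0%. Reported as percent of administered radioactive dose.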

Plasma [2] = assay: Drug level in plasma of healthy human treated with [14C]almorexant at 200 mg, po dosed as single dose; format: ADME, organism-based; details: in vivo
How it was run: (§1)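 Plasma from 6 subjects given one 200 mg oral 14C dose, pooled over at least 2 time points and acetonitrile-precipitated. Radio-LC-MS/MS used a C18 column with ammonium formate pH 4.0/acetonitrile gradient and 0.15-min fractions scintillation-counted. Peak radioactivity converted to ng-equivalents/mL to give AUC0-t. Co-eluting metabolites grouped and expressed relative to parent AUC and to total radioactivity.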

Homo sapiens [3] = assay: Toxicity in healthy human at 200 mg, po dosed as single dose; format: organism-based; details: in vivo
Homo sapiens [4] = assay: Toxicity in healthy human assessed as incidence of adverse events at 200 mg, po dosed as single dose; format: organism-based; details: in vivo
Homo sapiens [5] = assay: Toxicity in healthy human assessed as effect on clinical laboratory parameters at 200 mg, po dosed as single dose; format: organism-based; details: in vivo
Homo sapiens [6] = assay: Toxicity in healthy human assessed as effect on vital signs parameters at 200 mg, po dosed as single dose; format: organism-based; details: in vivo
Homo sapiens [7] = assay: Toxicity in healthy human assessed as effect on ECG variables parameters at 200 mg, po dosed as single dose; format: organism-based; details: in vivo
[8] = Cmax in healthy human at 200 mg, po dosed as single dose; format: ADME, organism-based; set-up: dose 200 mg, route oral; details: in vivo
How it was run: (§2)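 Plasma parent and metabolites M3, M5, M6, M8 after one 200 mg oral 14C dose in 6 fasted male subjects, sampled 0.17–240 h. Validated LC-MS/MS with penta-deuterated internal standards and positive ESI. Low range 0.4/1.0–100 ng/mL using supported liquid extraction, high range 50–1000 ng/mL using protein precipitation. Noncompartmental analysis, geometric means (95% CI), Tmax median (range).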

[9] = Tmax in healthy human at 200 mg, po dosed as single dose; format: ADME, organism-based; details: in vivo; how it was run: as §2
[10] = Half life in healthy human at 200 mg, po dosed as single dose; format: ADME, organism-based; details: in vivo; how it was run: as §2
[11] = AUC (0 to infinity) in healthy human at 200 mg, po dosed as single dose; format: ADME, organism-based; set-up: dose 200 mg, route oral, time infinity; details: plasma; how it was run: as §2
Blood [12] = assay: Cmax in healthy human whole blood assessed as radioactivity at 200 mg, po dosed as single dose; format: ADME, organism-based; set-up: dose 200 mg, route oral; details: in vivo
How it was run: (§3)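 Six fasted healthy male subjects given one oral capsule of 200 mg almorexant with about 84 µCi 14C. EDTA blood taken pre-dose to 240 h. Whole blood (solubilized, peroxide-treated) and plasma counted in triplicate by liquid scintillation. Noncompartmental PK: Cmax/Tmax read directly, linear trapezoidal AUC extrapolated via λz, t1/2 = ln2/λz. Geometric mean (95% CI), Tmax median (range).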

Blood [13] = assay: Tmax in healthy human whole blood assessed as radioactivity at 200 mg, po dosed as single dose; format: ADME, organism-based; details: in vivo; how it was run: as §3
Blood [14] = assay: Half life in healthy human whole blood assessed as radioactivity at 200 mg, po dosed as single dose; format: ADME, organism-based; details: in vivo; how it was run: as §3
Blood [15] = assay: AUC (0 to infinity) in healthy human whole blood assessed as radioactivity at 200 mg, po dosed as single dose; format: ADME, organism-based; set-up: dose 200 mg, route oral, time infinity; details: in vivo; how it was run: as §3
Plasma [16] = assay: Cmax in healthy human plasma assessed as radioactivity at 200 mg, po dosed as single dose; format: ADME, organism-based; set-up: dose 200 mg, route oral; details: in vivo; how it was run: as §3
Plasma [17] = assay: Tmax in healthy human plasma assessed as radioactivity at 200 mg, po dosed as single dose; format: ADME, organism-based; details: in vivo; how it was run: as §3
Plasma [18] = assay: Half life in healthy human plasma assessed as radioactivity at 200 mg, po dosed as single dose; format: ADME, organism-based; details: in vivo; how it was run: as §3
Plasma [19] = assay: AUC (0 to infinity) in healthy human plasma assessed as radioactivity at 200 mg, po dosed as single dose; format: ADME, organism-based; set-up: dose 200 mg, time infinity, route oral; details: in vivo; how it was run: as §3
[20] = Ratio of drug level in whole blood to plasma in healthy human at 200 mg, po dosed as single dose; format: ADME, organism-based; details: whole blood and plasma; how it was run: as §3
Homo sapiens [21] = assay: Tlast in healthy human at 200 mg, po dosed as single dose; format: ADME, organism-based; details: in vivo; how it was run: as §1
Homo sapiens [22] = assay: Tmax in healthy human assessed as total radioactivity at 200 mg, po dosed as single dose; format: ADME, organism-based; details: in vivo; how it was run: as §3
Homo sapiens [23] = assay: Cmax in healthy human assessed as total radioactivity at 200 mg, po dosed as single dose; format: ADME, organism-based; set-up: dose 200 mg, route oral; details: in vivo; how it was run: as §3
Homo sapiens [24] = assay: Tlast in healthy human assessed as total radioactivity at 200 mg, po dosed as single dose; format: ADME, organism-based; details: in vivo
Homo sapiens [25] = assay: Drug level in healthy human at 200 mg, po dosed as single dose relative to total radioactivity; format: ADME, organism-based; details: in vivo; how it was run: as §1
[26] = Drug excretion in healthy human urine assessed as total radioactivity at 200 mg, po dosed as single dose; format: ADME, organism-based; details: in vivo
How it was run: (§4)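 Urine collected in 8-h then 24-h intervals, and all feces for 10 days (longer if recovery <90%) after one 200 mg oral 14C dose in 6 fasted males. Urine counted directly by liquid scintillation. Feces homogenized in water, and about 300 mg aliquots combusted before counting, done in triplicate. Stearic acid 14C quality controls were included.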

[27] = Drug excretion in healthy human feces assessed as total radioactivity at 200 mg, po dosed as single dose; format: ADME, organism-based; details: in vivo; how it was run: as §4
Homo sapiens [28] = assay: AUC (0 to t) in healthy human at 200 mg, po dosed as single dose; format: ADME, organism-based, Plasma; details: in vivo; how it was run: as §1
Homo sapiens [29] = assay: AUC (0 to t) in healthy human assessed as total radioactivity at 200 mg, po dosed as single dose; details: in vivo
Homo sapiens [30] = assay: Cmax in healthy human treated with [14C]almorexant at 200 mg, po dosed as single dose; format: ADME, organism-based; set-up: dose 200 mg, route oral; details: in vivo
Homo sapiens [31] = assay: Tmax in healthy human treated with [14C]almorexant at 200 mg, po dosed as single dose; format: ADME, organism-based; details: in vivo; how it was run: as §2
Homo sapiens [32] = assay: Half life in healthy human treated with [14C]almorexant at 200 mg, po dosed as single dose; format: ADME, organism-based; details: in vivo; how it was run: as §2
Homo sapiens [33] = assay: AUC (0 to infinity) in healthy human treated with [14C]almorexant at 200 mg, po dosed as single dose; format: ADME, organism-based, Plasma; set-up: dose 200 mg, route oral, time infinity; details: in vivo
Homo sapiens [34] = assay: Tlast in healthy human treated with [14C]almorexant at 200 mg, po dosed as single dose; format: ADME, organism-based; details: in vivo; how it was run: as §1
Homo sapiens [35] = assay: Drug level in healthy human treated with [14C]almorexant at 200 mg, po dosed as single dose relative to almorexant; format: ADME, organism-based; details: in vivo; how it was run: as §1
Homo sapiens [36] = assay: Drug level in healthy human treated with [14C]almorexant at 200 mg, po dosed as single dose relative to total radioactivity; format: ADME, organism-based; details: in vivo; how it was run: as §1
Homo sapiens [37] = assay: AUC (0 to t) in healthy human treated with [14C]almorexant at 200 mg, po dosed as single dose; format: ADME, organism-based, Plasma; details: in vivo; how it was run: as §1
[38] = Tmax in po dosed healthy human; format: ADME, organism-based; details: in vivo
[39] = Terminal half life in po dosed healthy human; format: ADME, organism-based; details: in vivo, read-out: beta t1/2 (converted)
[40] = Clearance in po dosed healthy human; format: ADME, organism-based; details: in vivo
Homo sapiens [41] = assay: Volume of distribution in po dosed healthy human; format: ADME, organism-based; details: in vivo
[42] = Tmax in po dosed healthy human receiving additional evening dose; format: ADME, organism-based; details: in vivo
[43] = Absolute bioavailability in po dosed healthy human; format: ADME, organism-based; details: in vivo

Drug metabolism (Plasma [2]): metabolite_detected | Drug metabolism [1]: metabolite_detected | Cmax [8]: 113 ng/mL | Tmax [9]: 0.8 h | half-life [10]: 17.8 h | AUC(0-inf) [11]: 262 ng·h/mL | Cmax (Blood [12]): 678 ng.Eq/ml | Tmax (Blood [13]): 1 h | t1/2 (Blood [14]): 39 h | AUC (Blood [15]): 26321 ng.Eq.hr/ml | Cmax (Plasma [16]): 1060 ng.Eq/ml | Tmax (Plasma [17]): 1 h | t1/2 (Plasma [18]): 78 h | AUC (Plasma [19]): 51547 ng.Eq.hr/ml | blood plasma ratio [20]: 0.51 | Tlast (Homo sapiens [21]): 1.6 h | Tmax (Homo sapiens [22]): 1.6 h | Cmax (Homo sapiens [23]): 1050 ng.Eq/ml | Tlast (Homo sapiens [24]): 300 h | Drug uptake (Homo sapiens [25]): 0.11% | Drug excretion [26]: 8.34% | Drug excretion [27]: 38.7% | AUCt (Homo sapiens [28]): 61.2 ng.Eq.hr/ml | AUC(0-t) (Homo sapiens [29]): 54100 ng.Eq.hr/ml
Structure (SMILES): CNC(=O)[C@@H](c1ccccc1)N1CCc2cc(OC)c(OC)cc2[14C@@H]1CCc1ccc(C(F)(F)F)cc1
Activity (Homo sapiens [3]): Non-toxic | Activity (Homo sapiens [4]): Non-toxic | Activity (Homo sapiens [5]): Non-toxic | Activity (Homo sapiens [6]): Non-toxic | Activity (Homo sapiens [7]): Non-toxic

Drug metabolism (Plasma [2]): metabolite_detected | Drug metabolism [1]: metabolite_detected | Cmax (Homo sapiens [30]): 61.4 ng/mL | Tmax (Homo sapiens [31]): 1 h | t1/2 (Homo sapiens [32]): 21.7 h | AUC (Homo sapiens [33]): 386 ng·h/mL
Structure (SMILES): CNC(=O)[C@@H](c1ccccc1)N1CCc2cc(OC)c(O)cc2[C@@H]1CCc1ccc(C(F)(F)F)cc1

Tmax [38]: 0.8 h | half-life [39]: 17.8 h | CL/F [40]: 717 mL/min | Vd (Homo sapiens [41]): 683 L | Tmax [42]: 3 h | bioavailability [43]: 11.4%
Structure (SMILES): CNC(=O)[C@@H](c1ccccc1)N1CCc2cc(OC)c(OC)cc2[C@@H]1CCc1ccc(C(F)(F)F)cc1 [ALMOREXANT]

Second part, the molecule before the results:

Structure (SMILES): CNC(=O)[C@@H](c1ccccc1)[n+]1ccc2cc(O)c(OC)cc2c1CCc1ccc(C(F)(F)F)cc1
Drug metabolism [1]: metabolite_detected

Structure (SMILES): CNC(=O)[C@@H](c1ccccc1)N1CCc2cc(O)c(O)cc2[C@@H]1CCc1ccc(C(F)(F)F)cc1
Drug metabolism [1]: metabolite_detected

Structure (SMILES): CNC(=O)[C@@H](c1ccccc1)N1CCc2cc(O)c(OC)cc2[C@@H]1CCc1ccc(C(F)(F)F)cc1
Drug metabolism (Plasma [2]): metabolite_detected | Drug metabolism [1]: metabolite_detected | Cmax (Homo sapiens [30]): 25.7 ng/mL | Tmax (Homo sapiens [31]): 0.8 h | t1/2 (Homo sapiens [32]): 22.1 h | AUC (Homo sapiens [33]): 160 ng·h/mL

Structure (SMILES): COc1cc2c(cc1OC)[C@H](CCc1ccc(C(F)(F)F)cc1)NC[C@H]2O (racemic)
Tmax [9]: 1.6 h | Tlast (Homo sapiens [34]): 1.6 h | Drug uptake (Homo sapiens [35]): 28.1% | Drug uptake (Homo sapiens [36]): 0.03% | AUCt (Homo sapiens [37]): 17.2 ng.Eq.hr/ml
